Laboratory results: ChEMBL document CHEMBL4622988, “Elucidation of Mechanism for Ligand Efficacy at Leukotriene B4 Receptor 2 (BLT2)” (ACS Med Chem Lett, 2020)
Calls of active or inactive are those of the source. No cut-off for these calls is given here.

Columns and labels:
CHO-K1 [1] = experiment: Agonist activity at HA-epitope tagged human BLT2 Y271A/N275A double mutant expressed in CHOK1 cells assessed as induction of chemotactic motility at 100 nM incubated for 2 hrs by hematoxylin and eosin staining based optical microscopic method; format: cell-based
How it was run: (§1)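 CHO cells were transfected with wild-type BLT2, the Y271A mutant or the Y271A/N275A double mutant, then exposed to agonist to induce chemotactic motility. Migrating cells were fixed and stained with hematoxylin/eosin for counting.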

[2] = target: T1, Leukotriene B4 receptor 2 (Homo sapiens) (UniProt Q9NPC1); experiment: Agonist activity at HA-epitope tagged human BLT2 expressed in CHOK1 cells assessed as induction of chemotactic motility at 100 nM incubated for 2 hrs by hematoxylin and eosin staining based optical microscopic method; format: cell-based; conditions: CHO-K1; how it was run: as §1
T1 sequence (whole entry): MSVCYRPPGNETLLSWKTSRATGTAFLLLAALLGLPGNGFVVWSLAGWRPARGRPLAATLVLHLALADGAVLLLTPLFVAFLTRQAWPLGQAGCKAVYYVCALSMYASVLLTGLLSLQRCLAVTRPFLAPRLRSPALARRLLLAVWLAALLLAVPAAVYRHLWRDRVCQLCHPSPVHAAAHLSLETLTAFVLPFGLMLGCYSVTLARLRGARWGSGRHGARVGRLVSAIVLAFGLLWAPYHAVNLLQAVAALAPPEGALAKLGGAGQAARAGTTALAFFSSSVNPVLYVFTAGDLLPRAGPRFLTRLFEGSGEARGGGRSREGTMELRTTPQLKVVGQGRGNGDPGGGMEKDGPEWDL

CHO-K1 [3] = experiment: Agonist activity at HA-epitope tagged human BLT2 Y271A mutant expressed in CHOK1 cells assessed as induction of chemotactic motility at 100 nM incubated for 2 hrs by hematoxylin and eosin staining based optical microscopic method; format: cell-based; how it was run: as §1
[4] = target: T1, Leukotriene B4 receptor 2 (Homo sapiens); experiment: Agonist activity at HA-epitope tagged human BLT2 expressed in CHOK1 cells assessed as induction of chemotactic motility at 300 nM incubated for 2 hrs by hematoxylin and eosin staining based optical microscopic method; format: cell-based; conditions: CHO-K1; how it was run: as §1
CHO-K1 [5] = experiment: Agonist activity at HA-epitope tagged human BLT2 Y271A mutant expressed in CHOK1 cells assessed as induction of chemotactic motility at 300 nM incubated for 2 hrs by hematoxylin and eosin staining based optical microscopic method; format: cell-based; how it was run: as §1
CHO-K1 [6] = experiment: Agonist activity at HA-epitope tagged human BLT2 Y271A/N275A double mutant expressed in CHOK1 cells assessed as induction of chemotactic motility at 300 nM incubated for 2 hrs by hematoxylin and eosin staining based optical microscopic method; format: cell-based; how it was run: as §1
[7] = target: T2, Leukotriene B4 receptor 2 (Homo sapiens, UniProt Q9NPC1); experiment: Displacement of [3H]LTB4 from HA-epitope tagged human BLT2 expressed in CHOK1 cells incubated for 60 mins by liquid scintillation counting method; format: cell-based, CHO-K1
T2 sequence (Q9NPC1 whole entry): T1 sequence (whole entry)
How it was run: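 Competition binding: test ligand competed with 3H-LTB4 for binding to membranes prepared from cells expressing BLT2.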

SMILES	Activity (CHO-K1 [1])	Activity [2]	Activity (CHO-K1 [3])	Activity [4]	Activity (CHO-K1 [5])	Activity (CHO-K1 [6])	Kd ([7]; cho-k1)	Kd ([7]; read-out: Kd) [nM]
CCCCC[C@H](O)/C=C/C=C/C/C=C\CCCC(=O)O	inactive	Active	inactive					
CCCCC/C=C\C[C@H](O)/C=C/C=C\C/C=C\CCCC(=O)O				Active	Active	inactive		
CCCCC(=O)N(Cc1ccc(-c2ccccc2C)cc1)c1ccccc1							Not Active	
CCCCC/C=C\C[C@@H](O)/C=C/C=C/C=C\[C@@H](O)CCCC(=O)O				Active	Active	inactive		
CCCCC(=O)N(Cc1ccc(-c2ccccc2C(=O)O)cc1)c1ccccc1	inactive	Active	inactive					14.7
